Results taken from ChEMBL document CHEMBL1909636, “Evaluation of the antiproliferative activity of diterpene isonitriles from the sponge Pseudoaxinella flava in apoptosis-sensitive and apoptosis-resistant cancer cell lines” (2011).
The source made the active and inactive calls. The rule behind the calls is not given here.

How the values were obtained:
[1] = system: PC-3; test: Growth inhibition of human PC3 cells after 72 hrs by MTT colorimetric assay; type: functional; conditions: PC-3, 72 h
Procedure, shortened: (§1)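 Cells were exposed to the compound over a range of concentrations for three days (72 h) and growth was read by MTT colorimetric assay. IC50 is the concentration that reduces global growth of the cell population by 50%.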

[2] = Growth inhibition of human U373 cells after 72 hrs by MTT colorimetric assay; type: functional, U-373MG ATCC; conditions: U373 MG; procedure, shortened: as §1
[3] = Growth inhibition of human Hs683 cells after 72 hrs by MTT colorimetric assay; type: functional; conditions: Hs 683, 72 h; procedure, shortened: as §1
[4] = system: A549; test: Growth inhibition of human A549 cells after 72 hrs by MTT colorimetric assay; type: functional; conditions: A549, 72 h; procedure, shortened: as §1
[5] = system: LoVo; test: Growth inhibition of human LoVo cells after 72 hrs by MTT colorimetric assay; type: functional; procedure, shortened: as §1
[6] = system: SK-MEL-28; test: Growth inhibition of human SK-MEL-28 cells after 72 hrs by MTT colorimetric assay; type: functional; conditions: SK-MEL-28, 72 h; procedure, shortened: as §1
[7] = system: PC-3; test: Cytostatic activity in human PC3 cells at IC50 by quantitative video microscopy analysis; type: functional, cell-based
Procedure, shortened: (§2)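 PC3 cells were treated for 72 h at a single concentration taken from the 72 h MTT growth assay and followed by computer-assisted phase-contrast videomicroscopy. Dead cells were scored as rounded and refringent, and cytostatic action was distinguished as inhibited proliferation without cell death. Morphology was examined at ×100 and, for high-magnification views, ×500.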

[8] = system: PC-3; test: Cytotoxicity against human PC3 cells assessed as cell death at IC50 by quantitative video microscopy analysis; type: functional, cell-based; procedure, shortened: as §2
[9] = system: PC-3; test: Induction of apoptosis in human PC3 cells assessed as vacuolization after 72 hrs at IC50 by quantitative video microscopy analysis; type: functional, cell-based

| SMILES | GI50 [1] [µM] | GI50 [2] [µM] | GI50 [3] [µM] | GI50 [4] [µM] | GI50 [5] [µM] | GI50 [6] [µM] | Activity [7] | Activity [8] | Activity [9] |
| --- | --- | --- | --- | --- | --- | --- | --- | --- | --- |
| [C-]#[N+]C(C)(C)C[C@@H]1C[C@H](C)[C@H]2CC[C@](C)([N+]#[C-])[C@@H]3CCC(=C)[C@@H]1[C@H]23 | 3 | 10 | 4 | 16 | 3 | 32 | Active | – | – |
| [C-]#[N+][C@@]1(C)CC[C@H]2[C@H]3[C@@H](C(=C)CC[C@H]31)[C@H](CC(=C)C)C[C@@H]2C | 7 | – | – | – | – | – | – | Active | – |
| [C-]#[N+]C(C)(C)C[C@@H]1C[C@H](C)[C@H]2CC[C@H](C)[C@@]3([N+]#[C-])CCC(=C)[C@@H]1[C@H]23 [DIISOCYANOAMPHILECTENE] | 1 | 25 | 50 | 42 | 3 | 6 | Active | – | – |
| [C-]#[N+][C@@]1(C)CC[C@H]2[C@H]3[C@@H](C(=C)CC[C@H]31)[C@H](C=C(C)C)C[C@@H]2C | 7 | – | – | – | – | – | – | Active | Active |
